From ChEMBL document CHEMBL4689842, “EUbOPEN Chemogenomics Library wave 1” (2021)

Tested on: HEK-293T
Experiment: Multiplex assay against HEK293T;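 as to Population Tubulin-Different-Phenotype (%): share of the cells with healthy nuclei that show this phenotype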
Assay type: toxicity, cell-based
Settings: human
Outline: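 Live cells were stained at seeding with Hoechst33342, BioTracker Green Microtubule Cytoskeleton Dye, MitoTracker Red and Annexin V Alexa Fluor 680, then imaged on a CQ1 microscope at 37°C and 5% CO2 after compound addition. CellPathfinder machine-learning gating split cells into Hoechst high-intensity objects or normal cells. Normal cells were split into healthy, pyknosed or fragmented nuclei, and pyknosed cells into mitotic or apoptotic. Tubulin, mitochondrial-mass and membrane-permeability phenotypes are per cents of healthy-nucleus cells.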

[1] = 12 h, 1 µM, compound concentration 1 uM, replicate 1
[2] = 12 h, 1 µM, compound concentration 1 uM, replicate 2
[3] = 12 h, 10 µM, compound concentration 10 uM, replicate 1
[4] = 12 h, 10 µM, compound concentration 10 uM, replicate 2
[5] = 24 h, 1 µM, compound concentration 1 uM, replicate 1
[6] = 24 h, 1 µM, compound concentration 1 uM, replicate 2
[7] = 24 h, 10 µM, compound concentration 10 uM, replicate 1
[8] = 24 h, 10 µM, compound concentration 10 uM, replicate 2
[9] = 48 h, 1 µM, compound concentration 1 uM, replicate 1
[10] = 48 h, 1 µM, compound concentration 1 uM, replicate 2
[11] = 48 h, 10 µM, compound concentration 10 uM, replicate 1
[12] = 48 h, 10 µM, compound concentration 10 uM, replicate 2

Cc1cc(C)c(S(=O)(=O)N(Cc2ccc(-c3cccc(S(C)(=O)=O)c3)cc2)Cc2ccc(C(F)(F)F)o2)c(C)c1
Population Apoptotic (%) [1]: 47% | Population Fragmented Nuclei (%) [1]: 13% | Population Healthy Nuclei (%) [1]: 36% | Population Hoechst High Intensity Objects (%) [1]: 10% | Population Membrane Permeable-Phenotype (%) [1]: 3% | Population Mitochondria Different-Phenotype (%) [1]: 81% | Population Mitotic Cells (%) [1]: 52% | Population Normal (%) [1]: 89% | Population Pyknosed Nuclei (%) [1]: 49% | Population Tubulin-Different-Phenotype (%) [1]: 59% | Total Cell Count [1]: 263 | Population Apoptotic (%) [2]: 13% | Population Fragmented Nuclei (%) [2]: 6% | Population Healthy Nuclei (%) [2]: 49% | Population Hoechst High Intensity Objects (%) [2]: 4% | Population Membrane Permeable-Phenotype (%) [2]: 9% | Population Mitochondria Different-Phenotype (%) [2]: 13% | Population Mitotic Cells (%) [2]: 86% | Population Normal (%) [2]: 95% | Population Pyknosed Nuclei (%) [2]: 43% | Population Tubulin-Different-Phenotype (%) [2]: 9% | Total Cell Count [2]: 213 | Population Apoptotic (%) [3]: 52% | Population Fragmented Nuclei (%) [3]: 12% | Population Healthy Nuclei (%) [3]: 35% | Population Hoechst High Intensity Objects (%) [3]: 14% | Population Membrane Permeable-Phenotype (%) [3]: 10% | Population Mitochondria Different-Phenotype (%) [3]: 89% | Population Mitotic Cells (%) [3]: 47% | Population Normal (%) [3]: 85% | Population Pyknosed Nuclei (%) [3]: 51% | Population Tubulin-Different-Phenotype (%) [3]: 90% | Total Cell Count [3]: 216 | Population Apoptotic (%) [4]: 6% | Population Fragmented Nuclei (%) [4]: 9% | Population Healthy Nuclei (%) [4]: 48% | Population Hoechst High Intensity Objects (%) [4]: 2% | Population Membrane Permeable-Phenotype (%) [4]: 5% | Population Mitochondria Different-Phenotype (%) [4]: 20% | Population Mitotic Cells (%) [4]: 93% | Population Normal (%) [4]: 97% | Population Pyknosed Nuclei (%) [4]: 41% | Population Tubulin-Different-Phenotype (%) [4]: 16% | Total Cell Count [4]: 145 | Population Apoptotic (%) [5]: 43% | Population Fragmented Nuclei (%) [5]: 13% | Population Healthy Nuclei (%) [5]: 44% | Population Hoechst High Intensity Objects (%) [5]: 9% | Population Membrane Permeable-Phenotype (%) [5]: 2% | Population Mitochondria Different-Phenotype (%) [5]: 66% | Population Mitotic Cells (%) [5]: 56% | Population Normal (%) [5]: 90% | Population Pyknosed Nuclei (%) [5]: 42% | Population Tubulin-Different-Phenotype (%) [5]: 49% | Total Cell Count [5]: 304 | Population Apoptotic (%) [6]: 9% | Population Fragmented Nuclei (%) [6]: 6% | Population Healthy Nuclei (%) [6]: 64% | Population Hoechst High Intensity Objects (%) [6]: 2% | Population Membrane Permeable-Phenotype (%) [6]: 10% | Population Mitochondria Different-Phenotype (%) [6]: 10% | Population Mitotic Cells (%) [6]: 90% | Population Normal (%) [6]: 97% | Population Pyknosed Nuclei (%) [6]: 29% | Population Tubulin-Different-Phenotype (%) [6]: 29% | Total Cell Count [6]: 261 | Population Apoptotic (%) [7]: 52% | Population Fragmented Nuclei (%) [7]: 13% | Population Healthy Nuclei (%) [7]: 38% | Population Hoechst High Intensity Objects (%) [7]: 15% | Population Membrane Permeable-Phenotype (%) [7]: 9% | Population Mitochondria Different-Phenotype (%) [7]: 74% | Population Mitotic Cells (%) [7]: 47% | Population Normal (%) [7]: 84% | Population Pyknosed Nuclei (%) [7]: 48% | Population Tubulin-Different-Phenotype (%) [7]: 89% | Total Cell Count [7]: 225 | Population Apoptotic (%) [8]: 11% | Population Fragmented Nuclei (%) [8]: 7% | Population Healthy Nuclei (%) [8]: 72% | Population Hoechst High Intensity Objects (%) [8]: 3% | Population Membrane Permeable-Phenotype (%) [8]: 6% | Population Mitochondria Different-Phenotype (%) [8]: 10% | Population Mitotic Cells (%) [8]: 88% | Population Normal (%) [8]: 96% | Population Pyknosed Nuclei (%) [8]: 19% | Population Tubulin-Different-Phenotype (%) [8]: 24% | Total Cell Count [8]: 187 | Population Apoptotic (%) [9]: 46% | Population Fragmented Nuclei (%) [9]: 13% | Population Healthy Nuclei (%) [9]: 61% | Population Hoechst High Intensity Objects (%) [9]: 8% | Population Membrane Permeable-Phenotype (%) [9]: 4% | Population Mitochondria Different-Phenotype (%) [9]: 38% | Population Mitotic Cells (%) [9]: 53% | Population Normal (%) [9]: 91% | Population Pyknosed Nuclei (%) [9]: 25% | Population Tubulin-Different-Phenotype (%) [9]: 39% | Total Cell Count [9]: 387 | Population Apoptotic (%) [10]: 9% | Population Fragmented Nuclei (%) [10]: 6% | Population Healthy Nuclei (%) [10]: 81% | Population Hoechst High Intensity Objects (%) [10]: 2% | Population Membrane Permeable-Phenotype (%) [10]: 7% | Population Mitochondria Different-Phenotype (%) [10]: 5% | Population Mitotic Cells (%) [10]: 90% | Population Normal (%) [10]: 97% | Population Pyknosed Nuclei (%) [10]: 11% | Population Tubulin-Different-Phenotype (%) [10]: 20% | Total Cell Count [10]: 474 | Population Apoptotic (%) [11]: 45% | Population Fragmented Nuclei (%) [11]: 13% | Population Healthy Nuclei (%) [11]: 60% | Population Hoechst High Intensity Objects (%) [11]: 6% | Population Membrane Permeable-Phenotype (%) [11]: 7% | Population Mitochondria Different-Phenotype (%) [11]: 57% | Population Mitotic Cells (%) [11]: 54% | Population Normal (%) [11]: 93% | Population Pyknosed Nuclei (%) [11]: 25% | Population Tubulin-Different-Phenotype (%) [11]: 80% | Total Cell Count [11]: 302 | Population Apoptotic (%) [12]: 16% | Population Fragmented Nuclei (%) [12]: 8% | Population Healthy Nuclei (%) [12]: 84% | Population Hoechst High Intensity Objects (%) [12]: 1% | Population Membrane Permeable-Phenotype (%) [12]: 3% | Population Mitochondria Different-Phenotype (%) [12]: 3% | Population Mitotic Cells (%) [12]: 84% | Population Normal (%) [12]: 98% | Population Pyknosed Nuclei (%) [12]: 6% | Population Tubulin-Different-Phenotype (%) [12]: 9% | Total Cell Count [12]: 367

NC(=O)c1cccc(-c2cc(Nc3ccc(OC(F)(F)F)cc3)ncn2)c1
Population Apoptotic (%) [1]: 23% | Population Fragmented Nuclei (%) [1]: 12% | Population Healthy Nuclei (%) [1]: 75% | Population Hoechst High Intensity Objects (%) [1]: 7% | Population Membrane Permeable-Phenotype (%) [1]: 4% | Population Mitochondria Different-Phenotype (%) [1]: 5% | Population Mitotic Cells (%) [1]: 76% | Population Normal (%) [1]: 92% | Population Pyknosed Nuclei (%) [1]: 12% | Population Tubulin-Different-Phenotype (%) [1]: 3% | Total Cell Count [1]: 801 | Population Apoptotic (%) [2]: 9% | Population Fragmented Nuclei (%) [2]: 7% | Population Healthy Nuclei (%) [2]: 88% | Population Hoechst High Intensity Objects (%) [2]: 1% | Population Membrane Permeable-Phenotype (%) [2]: 0% | Population Mitochondria Different-Phenotype (%) [2]: 10% | Population Mitotic Cells (%) [2]: 90% | Population Normal (%) [2]: 98% | Population Pyknosed Nuclei (%) [2]: 4% | Population Tubulin-Different-Phenotype (%) [2]: 5% | Total Cell Count [2]: 1607 | Population Apoptotic (%) [3]: 18% | Population Fragmented Nuclei (%) [3]: 15% | Population Healthy Nuclei (%) [3]: 54% | Population Hoechst High Intensity Objects (%) [3]: 17% | Population Membrane Permeable-Phenotype (%) [3]: 4% | Population Mitochondria Different-Phenotype (%) [3]: 4% | Population Mitotic Cells (%) [3]: 81% | Population Normal (%) [3]: 82% | Population Pyknosed Nuclei (%) [3]: 29% | Population Tubulin-Different-Phenotype (%) [3]: 4% | Total Cell Count [3]: 597 | Population Apoptotic (%) [4]: 24% | Population Fragmented Nuclei (%) [4]: 4% | Population Healthy Nuclei (%) [4]: 89% | Population Hoechst High Intensity Objects (%) [4]: 2% | Population Membrane Permeable-Phenotype (%) [4]: 0% | Population Mitochondria Different-Phenotype (%) [4]: 14% | Population Mitotic Cells (%) [4]: 75% | Population Normal (%) [4]: 97% | Population Pyknosed Nuclei (%) [4]: 6% | Population Tubulin-Different-Phenotype (%) [4]: 6% | Total Cell Count [4]: 1186 | Population Apoptotic (%) [5]: 22% | Population Fragmented Nuclei (%) [5]: 12% | Population Healthy Nuclei (%) [5]: 81% | Population Hoechst High Intensity Objects (%) [5]: 4% | Population Membrane Permeable-Phenotype (%) [5]: 7% | Population Mitochondria Different-Phenotype (%) [5]: 3% | Population Mitotic Cells (%) [5]: 77% | Population Normal (%) [5]: 95% | Population Pyknosed Nuclei (%) [5]: 5% | Population Tubulin-Different-Phenotype (%) [5]: 4% | Total Cell Count [5]: 1111 | Population Apoptotic (%) [6]: 3% | Population Fragmented Nuclei (%) [6]: 23% | Population Healthy Nuclei (%) [6]: 74% | Population Hoechst High Intensity Objects (%) [6]: 3% | Population Membrane Permeable-Phenotype (%) [6]: 4% | Population Mitochondria Different-Phenotype (%) [6]: 2% | Population Mitotic Cells (%) [6]: 96% | Population Normal (%) [6]: 96% | Population Pyknosed Nuclei (%) [6]: 2% | Population Tubulin-Different-Phenotype (%) [6]: 6% | Total Cell Count [6]: 2709 | Population Apoptotic (%) [7]: 17% | Population Fragmented Nuclei (%) [7]: 16% | Population Healthy Nuclei (%) [7]: 66% | Population Hoechst High Intensity Objects (%) [7]: 11% | Population Membrane Permeable-Phenotype (%) [7]: 3% | Population Mitochondria Different-Phenotype (%) [7]: 4% | Population Mitotic Cells (%) [7]: 82% | Population Normal (%) [7]: 88% | Population Pyknosed Nuclei (%) [7]: 17% | Population Tubulin-Different-Phenotype (%) [7]: 6% | Total Cell Count [7]: 593 | Population Apoptotic (%) [8]: 4% | Population Fragmented Nuclei (%) [8]: 9% | Population Healthy Nuclei (%) [8]: 85% | Population Hoechst High Intensity Objects (%) [8]: 3% | Population Membrane Permeable-Phenotype (%) [8]: 1% | Population Mitochondria Different-Phenotype (%) [8]: 6% | Population Mitotic Cells (%) [8]: 95% | Population Normal (%) [8]: 96% | Population Pyknosed Nuclei (%) [8]: 4% | Population Tubulin-Different-Phenotype (%) [8]: 11% | Total Cell Count [8]: 1486
